Assay results: the EternaBench riboswitch data

Test system: MS2 coat protein
Assay: apparent Kd, MS2 coat protein; higher = weaker binding; RNA-MaP array; FMN 200 µM where present
Procedure, shortened: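 Two titrations, one without ligand and one with constant ligand, were run with SNAP-549-labelled MS2 coat protein from 0.7 or 1.5 nM, doubling to 3 µM. The targets were designs transcribed by stalled E. coli RNA polymerase on Illumina sequencing-chip clusters, in 100 mM Tris-HCl pH 7.5, 80 mM KCl, 4 mM MgCl2, BSA, DTT, yeast tRNA and Tween-20. The apparent Kd is the median of filtered per-cluster binding-curve fits, with green signal normalised to red-channel RNA signal and control-cluster median Fmax.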

[1] = designed as: OFF switch for flavin mononucleotide, no ligand
[2] = ligand present: flavin mononucleotide, designed as: OFF switch for flavin mononucleotide
[3] = designed as: ON switch for flavin mononucleotide, no ligand
[4] = ligand present: flavin mononucleotide, designed as: ON switch for flavin mononucleotide

| Sequence | apparent Kd [1] [nM] | apparent Kd [2] [nM] | apparent Kd [3] [nM] | apparent Kd [4] [nM] |
| --- | --- | --- | --- | --- |
| CGGUCUUGUAACUAUUUGUUUCACAUGAGGAUCACCCAUGUCAGAAGGAGGUACAUCUAUUAGACCUAGGAUAUGACGUGUAAG | 27.5 | 100 |  |  |
| CGGUGACGUGUAGGAUAUGGCGCUGGGUUUUGCCCAGAAGGACAUGAGGAUCACCCAUGUGGUAGAGGGCUGGCGGCCGCCCGU | 17.1 | 21.6 |  |  |
| CGGUGCUGAGGAUAUACAUGAGGAUCACCCAUGUGUGCCAGCUAGCUGACUGGCACUUGUAGAAGGCAGUACUG | 12.7 | 24.2 |  |  |
| CGGUGUAGAGGAUAUACGUGAAUUUUGUUAUAUGAUAAUUUACAUGAGGAUCACCCAUGUAGAAGGCUAUAGCG | 17.9 | 18.1 |  |  |
| CGUAACUGCAUAGGAUAUUGAUACAUGAGGAUCACCCAUGUUUUUCGGAUUAGAUAUAUACUAAGCAAGAAGGAUGGAGUUACG |  |  | 7.83 | 5.26 |
| CGUAGGAUCCAGAAGGCAUGAACAUGAGGAUCACCCAUGUCAAAAGACAUGAGGAUAUGGAUCCUACGAAAAGUGCGAAAGCAC |  |  | 19 | 5.55 |
| CGUAGUUGGUAAGGAUAUCCUACACUGUUCUGACCCGUGCAAGCUACAUGAGGAUCACCCAUGUGGGAGAAGGUGCGUCAACGC | 18.4 | 19.6 |  |  |
| CGUAUGUCAGGAUAUGCGUAUGCCAGUCAGGGCGAGUGGCAGCAGAAGGGACAUGAGGAUCACCCAUGUUCGGG | 60.8 | 51.3 |  |  |
| CGUAUGUCAGGAUAUGCGUAUGCCGCCCAGAACGGGCAGCAGCAGAAGGGACAUGAGGAUCACCCAUGUUCGGG | 68.3 | 73.1 |  |  |
| CGUGCUUAUGUAGGAUAUGGUUAUCUAUGUCUAGUUACUAGACAUAGAUAACCAGAAGGACAUGAGGAUCACCCAUGUUGCACG | 8.28 | 15.5 |  |  |
| CGUGUGUGAGGAUAUGACAAUGGUAUCUUCGGAUACCAUUGUCAGAAGGUACAUGAGGAUCACCCAUGUAGAUC | 37.7 | 70.3 |  |  |
| CGUUAUUCAGGAUAUGGCGUGUUAUACAUGAGGAUCACCCAUGUAGAUCCUGGUUAGGCCUCAGAAGGGAAUGUUC | 43.7 | 37.8 |  |  |
| CUAAAGCGAGGAUAUACAAUAAAAGGGAAUAAGGGAAAAAAACAUGAGGAUCACCCAUGUAGAAGGCGCCGAAA | 32.2 | 30.6 |  |  |
| CUAAAUCAUGUAGGAUAUGCAUGGCGAAGCUACGCAGAAGGACAUGAGGAUCACCCAUGUCUGUCCGACAGCGUACUGUCGGAC | 19.6 | 112 |  |  |
| CUACCUUAUGAGAAGGCGAUCAUGAAACAUGAUCGAGGAUAUCAUGUAAACAUGAGGAUCACCCAUGUAUGGGUAUUAUGGUAC |  |  | 98.5 | 27.3 |
| CUACCUUAUGAGAAGGCGGUCAUGAAACAUGAUCGAGGAUAUCAUGUAAACAUGAGGAUCACCCAUGUAUGGGUAUUAUGGUAC |  |  | 170 | 33 |
| CUAGAGGAUUAAGGAUAUGCAGAGAGAUCAUGCGCGUCGCGCACAUGAGGAUCACCCAUGUAAGAGCAGAAGGUAACUAUGAUC | 18.3 | 16.6 |  |  |
| CUAGAUAUGUAAGGAUAUAUAGUGGAAUACACUAUAGAAGGUAUGUGAGAACAUGAGGAUCACCCAUGUCAUUGGAUAUCUAGA |  |  | 33.7 | 37.6 |
| CUAGUACAUGAGGAUCACCCAUGUCAGGAUAUUGGAUAUGCCUUGGAAUACAUGUUUACAAGAAGGGACUAUAG | 23 | 21.7 |  |  |
| CUAUGUUAGCAGGAUAUGCCAUUAUUCCUUUACGCAGAAGGGCUUACAUGAGGAUCACCCAUGUUACAUUUCAU | 14.1 | 29.8 |  |  |
| CUAUUACGAGGAUAUGAUUUAAAUAACAUGAGGAUCACCCAUGUUUUUACGUUAUUUUAUUUAGAAGGCGUAUAGU | 41.8 | 31 |  |  |
| CUAUUUUGUGCCUCAUUUACAUGAGGAUCACCCAUGUUAACUUAGGAUAUAUUUAUAUUGUUAGAGUAGAAGGAAGUACAUUUU | 162 | 133 |  |  |

| Sequence | apparent Kd [1] [nM] | apparent Kd [2] [nM] | apparent Kd [3] [nM] | apparent Kd [4] [nM] |
| --- | --- | --- | --- | --- |
| CUCAAGUGAGGAUAUAUACUUCCAUCAUUUGAGAUAGAAGUAUAGAAGGCACAUGAGGAUCACCCAUGUAUAAC | 136 | 39.7 |  |  |
| CUCCUACAUGAGGAUCACCCAUGUCAGGAUAUCUCAGUGGCACCUAAAGGCGCCACCCAGAGAAGGGACGUGCA | 11.6 | 14.8 |  |  |
| CUCGGACAUGAGGAUCACCCAUGUGAGGAUAUGGCGCUAUCGUCAUUAGACGAUUGCGCCAGAAGGCACAAAUG | 85.2 | 268 |  |  |
| CUCGGACAUGAGGAUCACCCAUGUGAGGAUAUGGUGCUAUCGUCAUUAGACGAUUGCGUUAGAAGGCACAUUUU | 31.4 | 80.1 |  |  |
| CUCGUCUGGAAACGGAGCGGCCAACAUGAGGAUCACCCAUGUGAGGAUAUGCCUACUAAAAGUAGGCAGAAGGCGCACUUGGCA | 23.6 | 34.1 |  |  |
| CUCGUGUAAGGAUAUGCGGGCGGGCGCGUUUGUGUUUGUUUGUAGAAGGUACAUGAGGAUCACCCAUGUACUGG | 25.5 | 57.4 |  |  |
| CUCGUGUCAGGAUAUCGAUGGCGCCUCCGGGCGCCCGAACGCGAGAAGGGACAUGAGGAUCACCCAUGUAAAAC | 71.8 | 159 |  |  |
| CUCGUGUGAGGAUAUCUAUUCCACGGACGGGAGUCUUGAAGAGAGAAGGCACAUGAGGAUCACCCAUGUAAUAA |  | 33.7 |  |  |
| CUCUUUAGUCAGGAUAUCGUGAGGCUAAUUAUACGAGAAGGGACGACAUGAGGAUCACCCAUGUGGUCUUAGAG | 17.4 | 32.1 |  |  |
| CUGAAGAGAGAAGGAUAUCACAGGAUGGAGAUCUCUGAAUAAACAUGAGGAUCACCCAUGUCCAGUGAGAAGGUCUCGGUUCCG | 186 | 195 |  |  |
| CUGAAUCGAGGAUAUUGUACUGCUGACAUGAGGAUCACCCAUGUAUGUUAACUCGGCCGUCGAGAAGGCGAACAUA | 27.6 | 18 |  |  |
| CUGACGAUGUAAGGAUAUGCUGAGGAUAACUCAGCAGAAGGUACAUGAGGAUCACCCAUGUAAUAAGAUCAAUAAUAACGUCAG | 15.3 | 32.1 |  |  |
| CUGACGGCGACGACAUUUCCAGAACCAGAAGGUGAAGUCAACAUGAGGAUCACCCAUGUCUAUAUCAAGGAUAUGGUAGUGGGC |  |  | 301 | 92.2 |
| CUGAGCAGUCAAGGAUAUCACGUCGAAUAGACGUGAGAAGGUGACCAAUACAUGAGGAUCACCCAUGUAAUACAUGAAGCUCAG |  |  | 38.1 | 17.4 |
| CUGAGCUGAGGAUAUACAUGAGGAUCACCCAUGUGUUAGAGCUUGCGUACAGGCAGAUGUAGAAGGCAGUUCGG | 17.4 | 49.7 |  |  |
| CUGAGCUGAGGAUAUACAUGAGGAUCACCCAUGUGUUGGAGCUUGCGUACAGGCAGAUGUAGAAGGCAGUUCGG | 23.6 | 88.2 |  |  |
| CUGAGGUCAGGAUAUGCAUGGCGGGACUUGCGUCGUGGCGUGGAGAAGGGACAUGAGGAUCACCCAUGUGGAGG | 117 | 99.8 |  |  |
| CUGAGGUGUCAAGGAUAUGCUACCGUUUCGGUAGCAGAAGGUGAUCACAUGAGGAUCACCCAUGUAUGCAUGCGUGAGCGUGCU |  |  | 39.5 | 55.4 |
| CUGAGUAGUCAGGAUAUGCUGUACAAAAGUACAGCAGAAGGGAUUACAUGAGGAUCACCCAUGUUUACUUCAUG | 44.8 | 209 |  |  |
| CUGAUGUGAGGAUAUCAACGCCAUGUCUUUGACAUGGCGCAUGAGAAGGCACAUGAGGAUCACCCAUGUACUUC | 23.3 | 125 |  |  |
| CUGCAACAUGAGGAUCACCCAUGUAACCCAAUUAUAGGAUAUGUGAUGGUGAUCGACAUGACAGAAGGGUGAUUGG |  |  | 38.8 | 149 |
